Data as given in ChEMBL document CHEMBL3351944 (J Nat Prod, 2014).

How the values were obtained:
[1] = target: T1, Kappa-type opioid receptor (Homo sapiens, UniProt P41145); experiment: Agonist activity at human kappa opioid receptor expressed CHO cells co-expressing Galphaq16 assessed as calcium mobilization by fluorescence assay; format: functional, cell-based
Procedure, shortened: (§1)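 CHO cells stably expressing KOP and Gαq16, grown overnight at 37 °C. Loaded with Calcium 5 dye in HBSS with 20 mM HEPES, 0.25% BSA, 1% DMSO, […], 1 h at 37 °C. Compounds added as 10× dilutions, top 10 μM. Fluorescence change over baseline recorded for 60 s. 10-point curves in duplicate, n = 2. Nonlinear regression gave EC50 and Emax.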

[2] = test system: MCF7; experiment: Antiproliferative activity against human MCF7 cells assessed as growth inhibition after 72 hrs by MTS/PMS assay; format: functional, cell-based; conditions: MCF7, 72 h
Procedure, shortened: (§2)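 MCF7 cells seeded at 2000/well and left to attach overnight. Six-point curves in duplicate over 100 nM–100 μM for test compounds and 1 nM–1 μM for geldanamycin, 1% DMSO final, 72 h at 37 °C. Growth read by MTS/PMS and normalized to 1% DMSO controls. At least two independent experiments; nonlinear regression gave IC50 and % inhibition.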

[3] = test system: MCF7; experiment: Antiproliferative activity against human MCF7 cells assessed as growth inhibition after 72 hrs by MTS/PMS assay relative to DNSO-treated control; format: functional; procedure, shortened: as §2
[4] = target: T1, Kappa-type opioid receptor; experiment: Agonist activity at human kappa opioid receptor expressed CHO cells co-expressing Galphaq16 assessed as calcium mobilization by fluorescence assay relative to (-)-U69593; format: functional, cell-based; procedure, shortened: as §1
[5] = test system: MDCK; experiment: Apparent permeability from basolateral side to apical in MDCK cells expressing MDR1 at 10 uM after 60 mins by LC/MS analysis; format: ADME, cell-based, Canis lupus familiaris; conditions: dog, 1 h
[6] = test system: MDCK; experiment: Apparent permeability from basolateral side to apical in verapamil pretreated MDCK cells expressing MDR1 at 10 uM after 60 mins by LC/MS analysis; format: ADME, cell-based, Canis lupus familiaris; conditions: dog, 1 h

T1 sequence (P41145 whole entry): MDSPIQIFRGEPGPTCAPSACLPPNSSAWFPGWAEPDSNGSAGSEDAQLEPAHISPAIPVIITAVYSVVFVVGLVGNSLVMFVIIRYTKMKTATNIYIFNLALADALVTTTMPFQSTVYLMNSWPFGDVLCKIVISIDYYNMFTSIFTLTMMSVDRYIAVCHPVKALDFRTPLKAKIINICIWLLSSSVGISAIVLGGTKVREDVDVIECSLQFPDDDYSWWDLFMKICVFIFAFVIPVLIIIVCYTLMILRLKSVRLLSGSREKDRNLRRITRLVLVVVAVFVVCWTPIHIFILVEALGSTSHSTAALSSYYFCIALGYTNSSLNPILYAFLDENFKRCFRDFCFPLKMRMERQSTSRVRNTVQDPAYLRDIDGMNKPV

Row | Compound | EC50 [1] | IC50 [2] | inhibition (INH) [3] | Emax [4] | permeability [5] | permeability [6]
1 | COC(=O)[C@@H]1C[C@H](OC(C)=O)C(=O)[C@H]2[C@@]1(C)CC[C@H]1C(=O)O[C@H](CC3=CC(=O)C=CC3=O)C[C@]21C | 2500 nM | 6540 nM | 77% | 27% | – | –
2 | COC(=O)[C@@H]1C[C@H](OC(C)=O)C(=O)[C@H]2[C@@]1(C)CC[C@H]1C(=O)O[C@H](c3ccoc3)C[C@]21C [SALVINORIN A] | – | > 100000 nM | – | – | 21.2% | 54.2%
3 | Cn1c(=O)c2c(ncn2C)n(C)c1=O [CAFFEINE] | – | – | – | – | 85.9% | 73%
4 | COC(=O)[C@@H]1C[C@H](OC(C)=O)C(=O)[C@H]2[C@@]1(C)CC[C@H]1C(=O)O[C@H](CC3=CC(=O)C(OC)=CC3=O)C[C@]21C | > 10000 nM | 5840 nM | 83% | – | 9.7% | 38.4%
5 | COC(=O)[C@@H]1C[C@H](OC(C)=O)C(=O)[C@H]2[C@@]1(C)CC[C@H]1C(=O)O[C@H](CC3=CC(=O)C(OC)=C(OC)C3=O)C[C@]21C | > 10000 nM | 2700 nM | 86% | – | 5% | 47.2%
6 | COc1cc2nc(N3CCN(C(=O)c4ccco4)CC3)nc(N)c2cc1OC [PRAZOSIN] | – | – | – | – | 6.7% | 35.5%
7 | COC1=C2C[C@@H](C)C[C@H](OC)[C@H](O)[C@@H](C)/C=C(\C)[C@H](OC(N)=O)[C@@H](OC)/C=C\C=C(/C)C(=O)NC(=CC1=O)C2=O [GELDANAMYCIN] | – | 40 nM | 81% | – | – | –
8 | O=C1C=CC(=O)C=C1 [BENZOQUINONE] | – | 2570 nM | 85% | – | – | –
